Among the data in ChEMBL document CHEMBL3632617, “Chrysin-benzothiazole conjugates as antioxidant and anticancer agents” (Bioorg Med Chem Lett, 2015) are IC50 and CC50 values, retold here.

Data set [1] relates to HeLa. Kind of data set: Cytotoxicity against human HeLa cells after 48 hrs by SRB assay. The format is functional, cell-based. The essentials:
(§1)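 Cell lines (HeLa, CaSki, SK-OV-3, MDCK) were obtained from ATCC. The colorimetric end point used the protein-binding dye sulforhodamine B.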
For orientation: In SRB staining, fixed cells bind dye roughly in proportion to their protein.

The test system of a further data set is MDCK. The data set can be described thus: Cytotoxicity against MDCK cells after 48 hrs by SRB assay. The format is cell-based. As to conditions: Canis lupus familiaris. The method in brief:
as §1

The test system of another data set is SK-OV-3. The data set can be described thus: Cytotoxicity against human SKOV3 cells after 48 hrs by SRB assay. It counts as functional, cell-based. Particulars: SK-OV-3, 48 h. The method in brief: as §1
Data set [2] can be described thus: Antioxidant activity assessed as DPPH radical scavenging activity after 25 mins by UV-Visible spectrophotometric analysis. The format is physicochemical. The method in brief: (§2)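 Radical scavenging by DPPH (Brand–Williams method) and by ABTS radical-cation decolorization via single electron transfer. Ascorbic acid served as the reference. IC50 is the concentration that inhibits 50% of the radicals. Results are the average of triplicate analyses.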
Background: Loss of DPPH colour is used to gauge radical scavenging.

A short description of data set [3]: Antioxidant activity assessed as ABTS radical scavenging activity after 10 mins by UV-Visible spectrophotometric analysis. The format is physicochemical. The method in brief:
as §2

The nature of data set [4]: Cytotoxicity against human CaSki cells after 48 hrs by SRB assay. The format is functional, cell-based. Particulars: Ca-Ski. The essentials: as §1
Data set [5] relates to HeLa. Kind of data set: Cytotoxicity against human HeLa cells. It counts as functional, cell-based.

≈ marks a conversion by molar mass, not a printed value.

As to `O=c1cc(-c2ccccc2)oc2cc(OCCCCNc3nc4ccc([N+](=O)[O-])cc4s3)cc(O)c12`, the IC50 in the data set on HeLa [1] stood at 6.44 µg/mL (≈ 12.8 µM); with SK-OV-3, 41.4 µg/mL (≈ 82.3 µM); in data set [2], 30.25 µg/mL (≈ 60.1 µM); in data set [3], 8.135 µg/mL (≈ 16.2 µM); in data set [4], 13.2 µg/mL (≈ 26.3 µM). The midpoint of cytotoxicity in the data set with MDCK, the CC50, lay at 310 µg/mL (≈ 615 µM).
For `CCC(=O)c1ccc2nc(NCCCCOc3cc(O)c4c(=O)cc(-c5ccccc5)oc4c3)sc2c1`, the IC50 in the data set on HeLa [1] came to 6.26 µg/mL (≈ 12.2 µM); with SK-OV-3, 35.6 µg/mL (≈ 69.3 µM); in data set [2], 32.23 µg/mL (≈ 62.6 µM); in data set [3] it was 7.157 µg/mL (≈ 13.9 µM); in data set [4], 17.8 µg/mL (≈ 34.7 µM). In the data set on MDCK, this compound came in with a cytotoxic concentration (CC50) of 296 µg/mL (≈ 574 µM).
As to `Cc1ccc2nc(NCCCCOc3cc(O)c4c(=O)cc(-c5ccccc5)oc4c3)sc2c1`, the IC50 turned out to be 6.56 µg/mL (≈ 13.9 µM) in the data set on HeLa [1]; 48.4 µg/mL (≈ 102 µM) with SK-OV-3; 28.13 µg/mL (≈ 59.5 µM) in data set [2]; 8.785 µg/mL (≈ 18.6 µM) in data set [3]; 15.5 µg/mL (≈ 32.9 µM) in data set [4]. For the same compound, the CC50 in the data set with MDCK was 294 µg/mL (≈ 621 µM).
Consider `CCOc1ccc2nc(NCCCCOc3cc(O)c4c(=O)cc(-c5ccccc5)oc4c3)sc2c1`, for which the IC50 in the data set on HeLa [1] came to 5.25 µg/mL (≈ 10.4 µM); in the data set on SK-OV-3, 35.3 µg/mL (≈ 70.3 µM); in data set [2], 24.41 µg/mL (≈ 48.6 µM); in data set [3] it was 8.853 µg/mL (≈ 17.6 µM); in data set [4], 15.1 µg/mL (≈ 29.9 µM). In the data set with MDCK, this compound gave a CC50 of 306 µg/mL (≈ 610 µM).
As for `COc1ccc2nc(NCCCCOc3cc(O)c4c(=O)cc(-c5ccccc5)oc4c3)sc2c1`, the IC50 was 6.15 µg/mL (≈ 12.6 µM) in the data set on HeLa [1]; 38.1 µg/mL (≈ 78.1 µM) in the data set with SK-OV-3; 23.87 µg/mL (≈ 48.9 µM) in data set [2]; 7.356 µg/mL (≈ 15.1 µM) in data set [3]; 16.1 µg/mL (≈ 33 µM) in data set [4]. The CC50 with MDCK was 285 µg/mL (≈ 583 µM).
With `CC(=O)Nc1ccc2nc(NCCCCOc3cc(O)c4c(=O)cc(-c5ccccc5)oc4c3)sc2c1`, the IC50 in the data set on HeLa [1] worked out at 6.91 µg/mL (≈ 13.4 µM); in the data set on SK-OV-3, 51.3 µg/mL (≈ 99.4 µM); in data set [2], 29.16 µg/mL (≈ 56.6 µM); in data set [3], 8.355 µg/mL (≈ 16.2 µM); in data set [4], 11.4 µg/mL (≈ 22 µM). In addition, the CC50 with MDCK turned out to be 291 µg/mL (≈ 565 µM).
For the compound `CC(=O)c1ccc2nc(NCCCCOc3cc(O)c4c(=O)cc(-c5ccccc5)oc4c3)sc2c1`, the IC50 was 7.78 µg/mL (≈ 15.6 µM) in the data set with HeLa [1]; 34.3 µg/mL (≈ 68.4 µM) in the data set with SK-OV-3; 30.72 µg/mL (≈ 61.4 µM) in data set [2]; 7.026 µg/mL (≈ 14 µM) in data set [3]; 14.5 µg/mL (≈ 29 µM) in data set [4]. In addition, the CC50 in the data set on MDCK is 311 µg/mL (≈ 621 µM).
`O=c1cc(-c2ccccc2)oc2cc(OCCCCNc3nc4c(F)cc(F)cc4s3)cc(O)c12`: the 50% inhibitory concentration (IC50) is 5.56 µg/mL (≈ 11.2 µM) in the data set on HeLa [1]; 36.8 µg/mL (≈ 74.5 µM) in the data set with SK-OV-3; 15.12 µg/mL (≈ 30.6 µM) in data set [2]; 5.764 µg/mL (≈ 11.7 µM) in data set [3]; 10.8 µg/mL (≈ 21.9 µM) in data set [4]. Moreover, it took 307 µg/mL (≈ 621 µM) to reach half-maximal cytotoxicity with MDCK (CC50).
Turning to `O=c1cc(-c2ccccc2)oc2cc(OCCCCNc3nc4ccccc4s3)cc(O)c12`, the IC50 with HeLa [1] came out at 4.75 µg/mL (≈ 10.4 µM); with SK-OV-3, 48.5 µg/mL (≈ 106 µM); in data set [2] it was 26.45 µg/mL (≈ 57.7 µM); in data set [3], 8.567 µg/mL (≈ 18.7 µM); in data set [4], 14.6 µg/mL (≈ 31.9 µM). The CC50 in the data set with MDCK came to 348 µg/mL (≈ 758 µM).
For `O=C(O)c1ccc2nc(NCCCCOc3cc(O)c4c(=O)cc(-c5ccccc5)oc4c3)sc2c1`, the IC50 in the data set on HeLa [1] was 8.42 µg/mL (≈ 16.8 µM); in the data set with SK-OV-3, 43.3 µg/mL (≈ 86.3 µM); in data set [2] it was 21.66 µg/mL (≈ 43.1 µM); in data set [3], 6.742 µg/mL (≈ 13.4 µM); in data set [4] it was 12.1 µg/mL (≈ 24 µM). In the data set on MDCK, this compound registered a CC50 of 324 µg/mL (≈ 645 µM).
For `O=C1O[C@H]([C@@H](O)CO)C(O)=C1O` [ASCORBIC ACID], the concentration for half-maximal inhibition (IC50) in data set [2] turned out to be 12.72 µg/mL (≈ 72.2 µM); in data set [3] it was 5.0925 µg/mL (≈ 28.9 µM).
Take `O=c1cc(-c2ccccc2)oc2cc(OCCCCNc3nc4ccc(C(F)(F)F)cc4s3)cc(O)c12`: the IC50 in the data set with HeLa [1] was 7.84 µg/mL (≈ 14.9 µM); in the data set on SK-OV-3 it was 37.2 µg/mL (≈ 70.6 µM); in data set [2], 16.27 µg/mL (≈ 30.9 µM); in data set [3], 4.953 µg/mL (≈ 9.41 µM); in data set [4] it was 11.2 µg/mL (≈ 21.3 µM). This compound also showed a CC50 with MDCK of 278 µg/mL (≈ 529 µM).
On to `CCCC(=O)c1ccc2nc(NCCCCOc3cc(O)c4c(=O)cc(-c5ccccc5)oc4c3)sc2c1`, for which the IC50 amounted to 7.17 µg/mL (≈ 13.6 µM) in the data set with HeLa [1]; 41.6 µg/mL (≈ 78.7 µM) in the data set on SK-OV-3; 38.98 µg/mL (≈ 73.7 µM) in data set [2]; 8.535 µg/mL (≈ 16.1 µM) in data set [3]; 17.8 µg/mL (≈ 33.6 µM) in data set [4]. This compound showed a CC50 with MDCK of 278 µg/mL (≈ 525 µM).
With `O=c1cc(-c2ccccc2)oc2cc(OCCCCNc3nc4ccc(Cl)cc4s3)cc(O)c12`, the IC50 was found to be 5.95 µg/mL (≈ 12.1 µM) in the data set with HeLa [1]; 39.2 µg/mL (≈ 79.6 µM) in the data set on SK-OV-3; 13.16 µg/mL (≈ 26.7 µM) in data set [2]; 4.156 µg/mL (≈ 8.43 µM) in data set [3]; 12.4 µg/mL (≈ 25.2 µM) in data set [4]. In the data set with MDCK, this compound yielded a CC50 of 338 µg/mL (≈ 685 µM).
Consider `O=c1cc(-c2ccccc2)oc2cc(OCCCCNc3nc4ccc(Br)cc4s3)cc(O)c12`, for which the IC50 came out at 6.56 µg/mL (≈ 12.2 µM) in the data set on HeLa [1]; 35.1 µg/mL (≈ 65.3 µM) with SK-OV-3; 16.09 µg/mL (≈ 29.9 µM) in data set [2]; 6.565 µg/mL (≈ 12.2 µM) in data set [3]; 12.4 µg/mL (≈ 23.1 µM) in data set [4]. Also, in the data set with MDCK, the CC50 amounted to 289 µg/mL (≈ 538 µM).
Turning to `O=c1cc(-c2ccccc2)oc2cc(OCCCCNc3nc4ccc(I)cc4s3)cc(O)c12`, the IC50 is 8.12 µg/mL (≈ 13.9 µM) in the data set with HeLa [1]; 56.4 µg/mL (≈ 96.6 µM) in the data set on SK-OV-3; 25.44 µg/mL (≈ 43.5 µM) in data set [2]; 9.836 µg/mL (≈ 16.8 µM) in data set [3]; 13.2 µg/mL (≈ 22.5 µM) in data set [4]. In the data set with MDCK, it took 298 µg/mL (≈ 510 µM) to reach half-maximal cytotoxicity (CC50).
In the data set on HeLa [5], `O=c1cc(-c2ccccc2)oc2cc(O)cc(O)c12` [CHRYSIN] registered a 50% inhibitory concentration (IC50) of 10.9 µg/mL (≈ 43 µM).
As for `N#Cc1ccc2nc(NCCCCOc3cc(O)c4c(=O)cc(-c5ccccc5)oc4c3)sc2c1`, the IC50 was determined as 8.53 µg/mL (≈ 17.6 µM) in the data set with HeLa [1]; 43.7 µg/mL (≈ 90.4 µM) in the data set on SK-OV-3; 15.56 µg/mL (≈ 32.2 µM) in data set [2]; 6.543 µg/mL (≈ 13.5 µM) in data set [3]; 18.8 µg/mL (≈ 39 µM) in data set [4]. This compound also gave a 50% cytotoxic concentration (CC50) in the data set with MDCK of 312 µg/mL (≈ 646 µM).
As for `O=c1cc(-c2ccccc2)oc2cc(OCCCCNNc3nc4ccccc4s3)cc(O)c12`, the IC50 in the data set on HeLa [1] amounted to 4.64 µg/mL (≈ 9.79 µM); in the data set on SK-OV-3, 51.7 µg/mL (≈ 109 µM); in data set [2], 24.34 µg/mL (≈ 51.4 µM); in data set [3], 8.734 µg/mL (≈ 18.4 µM); in data set [4] it was 14.6 µg/mL (≈ 30.9 µM). Further, in the data set on MDCK, the CC50 was found to be 316 µg/mL (≈ 668 µM).
Turning to `O=c1cc(-c2ccccc2)oc2cc(OCCCCNc3nc4ccc(F)cc4s3)cc(O)c12`, the IC50 came out at 5.03 µg/mL (≈ 10.6 µM) in the data set with HeLa [1]; 33.7 µg/mL (≈ 70.8 µM) in the data set on SK-OV-3; 14.74 µg/mL (≈ 30.9 µM) in data set [2]; 5.246 µg/mL (≈ 11 µM) in data set [3]; 13.4 µg/mL (≈ 28 µM) in data set [4]. The compound further registered a CC50 in the data set with MDCK of 324 µg/mL (≈ 680 µM).

The IC50 is the concentration at which inhibition is half-maximal. As a reminder, the CC50 is the concentration giving 50% cytotoxicity. Low values mean greater toxicity to the cells, high ones lower toxicity to the cells.
